Compounds with a hit are over-represented: about 2.7% of the library has one in this group of screens.
MsrA act: activators of bovine methionine sulfoxide reductase A. purified bovine MsrA, absorbance read-out. activation, % at 10.6 µM. 0.3% of 360,000 active. AID 602163; in the data active means activation above about 7.5%
ARFGAP1 inh: rat ARFGAP1 inhibition | Arfgap1-stimulated ARF1 GTP hydrolysis, GDP FP detection | inhibition, % at 16.5 µM | 0.26% of 360,000 active;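 active means inhibition above a per-plate limit, mean inhibition of low control wells plus 3 SD, cut at about 25% in these data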
Target sequence (Q62848 1-136 limits assumed): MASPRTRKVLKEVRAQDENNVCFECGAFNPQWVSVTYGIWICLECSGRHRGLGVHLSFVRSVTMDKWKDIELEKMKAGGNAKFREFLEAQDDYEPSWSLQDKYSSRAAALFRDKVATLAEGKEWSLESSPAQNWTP
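material = rat Arfgap1 catalytic domain, aa 1-136 | also added = human ARF1(Δ1-17)-GTP substrate | compound dosing = one concentration, 16.5 µM, DMSO 1.26% | times = GTP hydrolysis reaction 2 h at 25 °C | measured by = FP, GDP Alexa 633 tracer displaced from anti-GDP antibody, 620/688 nm | evaluation = percent inhibition of Arfgap1-stimulated GTP hydrolysis | replication = single well per compound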
ASAP1 inh: inhibitors of human ASAP1 ArfGAP activity | Q9ULH1 | ASAP1-stimulated ARF1 GTP hydrolysis, GDP FP detection | inhibition, % at 16.5 µM | 0.19% of 360,000 active | AID 624377; in the data active means inhibition above about 25%
Target sequence (Q9ULH1 325-724 limits assumed): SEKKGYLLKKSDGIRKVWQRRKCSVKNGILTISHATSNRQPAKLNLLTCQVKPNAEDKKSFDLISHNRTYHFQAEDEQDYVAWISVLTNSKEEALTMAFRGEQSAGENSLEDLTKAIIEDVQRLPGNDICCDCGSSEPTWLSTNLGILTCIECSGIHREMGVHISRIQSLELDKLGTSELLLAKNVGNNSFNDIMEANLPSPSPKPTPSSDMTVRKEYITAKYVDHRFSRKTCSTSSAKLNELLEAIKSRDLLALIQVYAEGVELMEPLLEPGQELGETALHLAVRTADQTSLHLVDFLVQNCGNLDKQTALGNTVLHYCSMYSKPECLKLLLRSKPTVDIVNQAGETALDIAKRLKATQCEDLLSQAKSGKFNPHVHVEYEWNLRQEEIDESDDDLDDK
Rev-erbA mod: modulators of human Rev-erb alpha DNA binding; P20393; Rev-erbα–FITC-DNA binding, fluorescence polarization, 90 min; activity, % at 10 µM; 0.79% of 370,000 active;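 active means activity above about 14%, limit read from the data; passing the limit was not always enough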
sPLA2-III inh: Blocks human group III sPLA2 activity; QFRET BODIPY PC-A2 liposome hydrolysis, fluorescence; Q9NZ20; 0.56% of 370,000 active; AID 743126; inhibition, % at 12.2 µM;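 active means inhibition above mean plus 3 SD of compounds lying within the high and low control bounds, cut at about 19% in these data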
MsrA inh: inhibitors of bovine MsrA; inhibition, % at 15.5 µM; 0.75% of 360,000 active; AID 651718; purified bovine MsrA, absorbance read-out; in the data active means inhibition above about 4.5%
NR1D1 mod conf: confirmation of modulators of human Rev-erb alpha DNA binding; 61% of 3,000 active; shares compounds with Rev-erbA mod; Rev-erb alpha FITC-DNA binding, fluorescence polarization, 90 min; activation, % at 25 µM;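 active means activation at or above a set limit, or at least 3 SD above the negative control mean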
RORg counter: counter-screen for Rev-erb alpha modulators: RORgamma DNA binding. AID 1259320. shares compounds with Rev-erbA mod. 8% of 910 active. IC50, µM. purified RORgamma protein-FITC-DNA binding, fluorescence polarization;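 active means Compounds whose fitted half-maximal concentration for disrupting protein-DNA binding is below 10 micromolar; the record names Rev-erb in its text, so the target is in doubt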
Numbers stand for hits; – = inactive; · = not tested or not shown.

SMILES	MsrA act	ARFGAP1 inh	ASAP1 inh	Rev-erbA mod	sPLA2-III inh	MsrA inh	NR1D1 mod conf	others
CCN(CC)S(=O)(=O)c1ccc(N2CCCCC2)c(NC(=O)C2CSC3(C)CCC(=O)N23)c1 (stereo not drawn)	–	–	–	31	–	–	47	RORg counter=–
Cc1ccccc1Cn1c2ccccc2c2cnn(CC(=O)NCc3ccccn3)c(=O)c21	–	–	–	–	–	–	·
CC(C)CCNC(=O)c1cc2c(=O)[nH]c3ccccc3c2s1	–	–	–	30	–	–	22
O=C(CSc1nnc2ccc(-c3ccccn3)nn12)Nc1cccc(F)c1	–	–	–	22	–	–	16
O=C(Nc1ccc(F)cc1)c1oc2ccccc2c1NC(=O)C1CCCC1	–	·	·	26	·	·	–
CC(C)CNc1cccc2c1S(=O)(=O)N(Cc1cn(Cc3cccc(F)c3)nn1)Cc1ccccc1O2	·	·	·	–	–	·	·
COc1cc(OC)cc(-c2c(Sc3ccccc3)c3cc(-c4ccc(SC)cc4)ccc3n2C)c1	–	–	–	29	–	–	35	RORg counter=–
CC1=NN(c2ccccc2)C(=O)C1N=Nc1ccccc1 (stereo not drawn)	–	–	–	–	–	–	·
CCOC(=O)c1c(-c2ccc(F)cc2)csc1NC(=O)CN1C(=O)NC2(CCCCC2C)C1=O (stereo not drawn)	–	–	–	21	–	–	–
CC(C)c1ccc(-c2c(C#N)c(N)nc(SCC(=O)N3CCCCC3)c2C#N)cc1	–	–	–	83	–	–	69	RORg counter=–
COCCCNC(=O)c1cccs1	–	–	–	–	–	–	·
CC(=O)c1sc(NC(=O)c2ccc(Cl)cc2)nc1C	–	–	–	26	–	–	–
O=C(N[C@H](Cc1ccccc1)C(=O)N1CCN(C(=O)N2CCOCC2)CC1)[C@H]1O[C@@H](n2ccc(=O)[nH]c2=O)[C@H](O)[C@@H]1O	·	–	–	–	–	–	·
COc1ccc(F)cc1-c1cc(C(C)=O)c2n(c1=O)CCC2	·	·	·	–	–	·	·
Cc1n[nH]c(C)c1N1C(=O)c2cccc3c(N4CCCCCC4)ccc(c23)C1=O	–	–	–	94	–	–	90	RORg counter=–
COc1ccc(C(=O)Nc2ccccc2C(=O)Nc2ccccc2)cc1	–	–	–	68	–	–	45	RORg counter=–
COc1cccc(CNC(=O)Cn2c(=O)c3cccn3c3ccccc32)c1	–	–	–	19	–	–	–
NNC(=O)c1cc(-c2cccs2)nc2ccccc12	–	–	–	–	–	–	·
COc1ccc(C(=O)CSc2nnc3ccc(-c4ccccn4)nn23)cc1	–	–	–	52	–	–	19
O=C(O)c1ccccc1C(c1ccccc1)c1ccccc1O (stereo not drawn)	–	–	–	54	–	–	45	RORg counter=–
C[C@]12c3[nH]c4cc(-c5ccco5)ccc4c3CCN1C(=O)[C@@H](CC(=O)NCCc1ccccn1)C[C@@H]2C(=O)N1CCCCC1	–	–	–	–	–	–	·
O=C(Nc1cc(Cl)ccc1Cl)c1ccco1	–	–	–	–	–	–	·
CSc1ccc(-c2ccc3c(c2)c(Sc2ccccc2)c(-c2ccccc2)n3C)cc1	–	–	–	17	–	–	25
COc1cc(C(=O)Nc2nc(-c3ccc(Cl)cc3)c(C)s2)ccc1OCC(=O)Nc1ccc(F)cc1	–	–	–	122	–	–	125	RORg counter=–
O=c1[nH]c(SCCOc2ccccc2)nc2ccccc12	–	–	–	46	–	–	25
SMILES	MsrA act	ARFGAP1 inh	ASAP1 inh	Rev-erbA mod	sPLA2-III inh	MsrA inh	NR1D1 mod conf	others
COc1ccc(N2C(=O)c3cccc4cccc(c34)C2=O)cc1	–	–	–	28	–	–	26
COc1ccccc1NC(=O)CSc1nc(N)c(C#N)cc1C#N	–	–	–	73	–	–	65	RORg counter=–
CCOC(=O)c1c(NC(=O)CN2C(=O)NC3(CCCCCC3)C2=O)sc(C)c1-c1ccc(C)cc1	–	–	–	25	–	–	17
CCOC(=O)c1cc(-c2ccccc2)sc1NC(=O)CC(C)C	–	–	–	–	–	–	·
COc1ccc(-n2c(COc3ccc(C)cc3)nnc2SCC(=O)c2ccc(-c3ccccc3)cc2)cc1	·	·	·	45	–	·	28
Cc1ccc(-c2nn(C)c(=O)c3ccccc23)cc1S(=O)(=O)N1CCCC1	–	–	–	26	–	–	36	RORg counter=–
CC[C@@H](CCC1CCCCC1)CN(c1ccccc1)S(C)(=O)=O	·	·	·	–	–	·	·
CCOc1ccc(S(=O)(=O)c2c[nH]c3ccc(C)cc3c2=O)cc1	–	–	–	31	–	–	20
CCCCN(C)C(=O)CSc1nnc(-c2cccnc2)n1C1CCCCC1	·	·	·	–	–	·	·
COC(=O)CC1OCC=C2CN3CCC45C6=CC(=O)C(=O)C([N+](=O)[O-])=C6NC4C1C2CC35 (stereo not drawn)	–	–	–	–	–	–	·
CCCC1(c2ccccc2)NC(=O)N(CCN2C(=O)c3ccccc3C2=O)C1=O (stereo not drawn)	–	·	·	·	·	·	·
COc1ccc(C2Nc3ccc(Br)cc3C(c3ccccc3)N2CC(=O)O)cc1 (stereo not drawn)	–	–	–	18	–	–	–
COc1ccc(-c2nc3ccc(Br)cn3c2Cc2ccccc2C(F)(F)F)cc1OC	–	–	–	16	–	–	–
COc1ccc(-c2nc(=S)[nH][nH]2)cc1	–	–	–	–	–	–	·
COC(=O)[C@]12C[C@H](CC(=O)N3CCN(C(=O)C4CC4)CC3)C(=O)N(CCc3ccc(OC)c(OC)c3)C1=C[C@H](C1CCCC1)O[C@@H]2C	·	·	·	–	–	·	·
CC(=O)OCC1OC(n2c(-c3ccc(Cl)cc3)ccc(C#N)c2=S)C(OC(C)=O)C(OC(C)=O)C1OC(C)=O (stereo not drawn)	–	–	–	55	–	–	41	RORg counter=–
COc1cc2c(cc1[N+](=O)[O-])-c1ccc([N+](=O)[O-])cc1C2	–	–	–	90	–	–	12
COc1ccc(-c2cc(C(F)(F)F)c(C#N)c(SCC(=O)Nc3ccc(C)cc3)n2)cc1	–	–	–	83	–	–	32
OCC[C@@H]1NCc2cc(CO)cc(-c3ccccc3)c21	–	–	–	–	–	–	·
Cc1nn(C)c(C)c1NC(=O)CSc1nc(Cc2ccccc2)nc2c1cnn2-c1ccccc1	–	–	–	181	–	–	76
O=C(Nc1nnc(SCC(=O)N2CCCc3ccccc32)s1)c1ccccc1	–	–	–	–	–	–	·
O=C(NCc1cccs1)C1CCN(S(=O)(=O)c2ccc([N+](=O)[O-])cc2)CC1	·	·	·	–	–	·	·
S=c1[nH]c2ccc(Cl)cc2[nH]1	–	–	–	–	–	–	·
COc1ccccc1/C=N/NC(=S)Nc1cccnc1	–	–	–	–	–	–	·
